Data taken from ChEMBL document CHEMBL1165950, “Design and synthesis of new potent anticancer pyrazoles with high FLT3 kinase inhibitory selectivity” (Bioorg Med Chem, 2010).

Tests used:
Format in all cases: functional
MDA-MB-468 = assay: Cytotoxicity against human MDA-MB-468 cells assessed as cell growth at 100 nM after 48 hrs by sulforhodamine B assay; settings: MDA-MB-468, 48 h, read-out: Activity
SF-539 [1] = assay: Growth inhibition of human SF539 cells after 48 hrs by sulforhodamine B assay; settings: SF-539, 48 h
How it was run: (§1)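 NCI 60-cell screen, five-dose mode. Cells grown in RPMI 1640 with 5% FBS and 2 mM L-glutamine and plated at 5000-40,000 cells/well according to doubling time. After 24 h preincubation, a Tz plate was TCA-fixed. Five concentrations (10-fold or 1/2 log dilutions) were applied for 48 h at 37 °C. SRB staining read at 515 nm. IC50 taken from [(Ti-Tz)/(C-Tz)]×100 = 50.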

MOLT-4 = assay: Cytotoxicity against human MOLT4 cells assessed as cell growth at 100 nM after 48 hrs by sulforhodamine B assay; settings: MOLT-4, 48 h, read-out: Activity
NCI-H226 = assay: Cytotoxicity against human NCI-H226 cells assessed as cell growth at 0.001 uM after 48 hrs by sulforhodamine B assay; settings: NCI-H226, 48 h, read-out: Activity
SF-539 [2] = assay: Cytotoxicity against human SF539 cells assessed as cell growth at 0.001 uM after 48 hrs by sulforhodamine B assay; settings: SF-539, 48 h, read-out: Activity
SN12C = assay: Cytotoxicity against human SN12C cells assessed as cell growth at 10 uM after 48 hrs by sulforhodamine B assay; settings: read-out: Activity
NCI-H322M = assay: Growth inhibition of human NCI-H322M cells after 48 hrs by sulforhodamine B assay; how it was run: as §1
HOP-62 = assay: Cytotoxicity against human HOP62 cells assessed as cell growth at 10 uM; settings: read-out: Activity
How it was run: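 Single-dose NCI-60 screen at 10 µM. Cells were grown in RPMI 1640 with 5% FBS and 2 mM L-glutamine, then treated for 48 h at 37 °C. Protein was measured by SRB staining with absorbance at 515 nm. Percentage growth was recorded, and inhibition percentage was calculated as 100 minus growth percentage.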

U-251 [3] = assay: Cytotoxicity against human U251 cells assessed as cell growth at 100 nM after 48 hrs by sulforhodamine B assay; settings: U-251, 48 h, read-out: Activity
Malme-3M = assay: Cytotoxicity against human MALME-3M cells assessed as cell growth at 1 uM after 48 hrs by sulforhodamine B assay; settings: read-out: Activity
SNB-75 = assay: Cytotoxicity against human SNB75 cells assessed as cell growth at 10 uM; settings: read-out: Activity
How it was run: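 NCI-60 screen: cells grown in RPMI 1640 with 5% FBS and 2 mM L-glutamine, plated at 5000–40,000 cells/well according to doubling time, and preincubated 24 h at 37 °C, 5% CO2. The single 10 µM dose (DMSO stock) was added, then incubated 48 h. Cells were TCA-fixed and stained with 0.4% SRB, read at 515 nm, and growth % calculated against time-zero and control plates.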

EKVX [4] = assay: Cytotoxicity against human EKVX cells assessed as cell growth at 0.001 uM after 48 hrs by sulforhodamine B assay; settings: read-out: Activity
PC-3 = assay: Cytotoxicity against human PC3 cells assessed as cell growth at 100 nM after 48 hrs by sulforhodamine B assay; settings: PC-3, 48 h, read-out: Activity
SW-620 [5] = assay: Cytotoxicity against human SW620 cells assessed as cell growth at 1 uM after 48 hrs by sulforhodamine B assay; settings: SW-620, 48 h, read-out: Activity
HCT-15 = assay: Cytotoxicity against human HCT15 cells assessed as cell growth at 0.001 uM after 48 hrs by sulforhodamine B assay; settings: HCT-15, 48 h, read-out: Activity
A498 = assay: Cytotoxicity against human A498 cells assessed as cell growth at 0.001 uM after 48 hrs by sulforhodamine B assay; settings: A498, 48 h, read-out: Activity
How it was run: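 NCI-60 five-dose screen. Cells were grown in RPMI 1640 with 5% FBS and 2 mM L-glutamine, plated at 5000–40,000 cells/well and preincubated for 24 h. Time-zero plates were TCA-fixed. DMSO-solubilized drug was added at five concentrations (10-fold or ½-log serial dilutions) for 48 h at 37 °C, 5% CO2. Cells were TCA-fixed, stained with 0.4% SRB and read at 515 nm. Percent growth used time-zero, control and test absorbances.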

SR = assay: Cytotoxicity against human SR cells assessed as cell growth at 10 uM after 48 hrs by sulforhodamine B assay; settings: read-out: Activity
[6] = Growth inhibition of human NCI60 cells at 10 uM after 48 hrs by sulforhodamine B assay relative to control; settings: NCI60, 48 h, read-out: GI
How it was run: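 Single-dose NCI screen at 10 µM across the 60-line panel, 48 h exposure at 37 °C after a 24 h preincubation. Adherent cells were fixed with cold TCA and stained with 0.4% SRB, and absorbance was read at 515 nm. Inhibition % was taken as 100 minus growth %, and the mean across all lines was reported.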

NCI-H460 = assay: Growth inhibition of human NCI-H460 cells after 48 hrs by sulforhodamine B assay; settings: NCI-H460, 48 h, read-out: LC50 (the source's name); how it was run: as §1
T47D = assay: Cytotoxicity against human T47D cells assessed as cell growth at 0.01 uM after 48 hrs by sulforhodamine B assay; settings: read-out: Activity
EKVX [7] = assay: Cytotoxicity against human EKVX cells assessed as cell growth at 0.01 uM after 48 hrs by sulforhodamine B assay; settings: read-out: Activity
LOX IMVI = assay: Cytotoxicity against human LOXIMVI cells assessed as cell growth at 1 uM after 48 hrs by sulforhodamine B assay; settings: read-out: Activity
SW-620 [8] = assay: Cytotoxicity against human SW620 cells assessed as cell growth at 100 nM after 48 hrs by sulforhodamine B assay; settings: SW-620, 48 h, read-out: Activity
OVCAR-3 = assay: Cytotoxicity against human OVCAR-3 cells assessed as cell growth at 1 uM after 48 hrs by sulforhodamine B assay; settings: OVCAR-3, 48 h, read-out: Activity
UACC-257 = assay: Cytotoxicity against human UACC257 cells assessed as cell growth at 0.01 uM after 48 hrs by sulforhodamine B assay; settings: UACC-257, 48 h, read-out: Activity
NCI/ADR-RES = assay: Growth inhibition of human NCI/ADR-RES cells after 48 hrs by sulforhodamine B assay; how it was run: as §1
U-251 [9] = assay: Cytotoxicity against human U251 cells assessed as cell growth at 1 uM after 48 hrs by sulforhodamine B assay; settings: U-251, 48 h, read-out: Activity
RXF 393 = assay: Cytotoxicity against human RXF393 cells assessed as cell growth at 0.01 uM after 48 hrs by sulforhodamine B assay; settings: RXF 393, 48 h, read-out: Activity
TK-10 = assay: Cytotoxicity against human TK10 cells assessed as cell growth at 100 nM after 48 hrs by sulforhodamine B assay; settings: TK-10, 48 h, read-out: Activity
[10] = read-out: LC50 (the source's name)

In the case of COc1cc(C)cc(-c2nn(CC#N)cc2-c2ccnc(-c3ccc(N(C)C)cc3)c2)c1, the growth at 0.1 µM (MDA-MB-468) is reported as -18%, the GI50 (SF-539 [1]) is reported as 259 nM and the TGI (SF-539 [1]) is reported as 596 nM. It also gave a CC50 (SF-539 [1]; [10]) greater than 100000 nM, a growth at 0.1 µM (MOLT-4) of 39% and a growth at 0.001 µM (NCI-H226) of 103%. It also gave a growth at 0.001 µM (SF-539 [2]) of 102%, a growth at 10 µM (SN12C) of -8% and a TGI (NCI-H322M) greater than 1000 nM. For the same compound, the CC50 (NCI-H322M; [10]) was greater than 100000 nM, the growth at 10 µM (HOP-62) was 18.9% and the growth at 0.1 µM (U-251 [3]) was 16%. It also gave a growth at 1 µM (Malme-3M) of 61%, a growth at 10 µM (SNB-75) of -25.5% and a growth at 0.001 µM (EKVX [4]) of 91%. It also gave a growth at 0.1 µM (PC-3) of 14%, a growth at 1 µM (SW-620 [5]) of 19% and a growth at 0.001 µM (HCT-15) of 99%. For the same compound, the growth at 0.001 µM (A498) was 91%, the growth at 10 µM (SR) was 8% and the inhibition of growth at 10 µM [6] was 92.3%. It also gave a CC50 (NCI-H460) of 94700 nM, a growth at 0.01 µM (T47D) of 104% and a growth at 0.01 µM (EKVX [7]) of 89%. It also gave a growth at 1 µM (LOX IMVI) of 5%, a growth at 0.1 µM (SW-620 [8]) of 14% and a growth at 1 µM (OVCAR-3) of -41%. The growth at 0.01 µM (UACC-257) was 91%, the GI50 (NCI/ADR-RES) was 253 nM and the TGI (NCI/ADR-RES) was 655 nM. For the same compound, the CC50 (NCI/ADR-RES; [10]) was greater than 100000 nM, the growth at 1 µM (U-251 [9]) was -5% and the growth at 0.01 µM (RXF 393) was 103%. For the same compound, the growth at 0.1 µM (TK-10) was 50%.
